Source: PubChem
The list is not random: actives were taken first. Their share in the collection is about 3.8%.
hERG rescue = hERG (human) protection from proarrhythmic block; CHO-hERG, FluxOR thallium flux, dofetilide IC70 present; activation (rescue from dofetilide block), less the hit threshold, % at 10 µM; 0.51% of 310,000 active; AID 1511;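 active means activation above the mean of controls blocked by dofetilide plus 5 SD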;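 further: thallium influx through hERG after potassium depolarization seen as dye fluorescence rise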
Kir21 inh = blocks the mouse Kir2.1 inward-rectifier potassium channel; HEK293-Kir2.1, FluxOR thallium flux fluorescence; stronger effect = lower value; 0.85% of 310,000 active; P35561; AID 1672; B-score at 10 µM;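 active means fluorescence ratio B-score at or below minus 3 SD of library scores, with starting-brightness B-score within 2 SD, cut at about -4.2 in these data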;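 further: channel flux triggered by added potassium and thallium sulfate stimulus; B-score of peak minus minimum fluorescence over baseline after thallium stimulus; more negative B-score means stronger Kir2.1 block with less thallium influx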
KCNK9 block = inhibitors of human KCNK9 two-pore domain potassium channel | AID 488922 | 1.2% of 310,000 active | B-score at 10 µM | HEK293 KCNK9, FluxOR thallium flux fluorescence; stronger effect = lower value | Q9NPC2;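 active means ratio B-score over 3 SD below the library mean, with starting fluorescence within 5 SD of its mean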;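 further: negative B-score means less thallium flux so channel inhibition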
Target sequence (Q9NPC2 whole entry, looked up, the tested form may be a part): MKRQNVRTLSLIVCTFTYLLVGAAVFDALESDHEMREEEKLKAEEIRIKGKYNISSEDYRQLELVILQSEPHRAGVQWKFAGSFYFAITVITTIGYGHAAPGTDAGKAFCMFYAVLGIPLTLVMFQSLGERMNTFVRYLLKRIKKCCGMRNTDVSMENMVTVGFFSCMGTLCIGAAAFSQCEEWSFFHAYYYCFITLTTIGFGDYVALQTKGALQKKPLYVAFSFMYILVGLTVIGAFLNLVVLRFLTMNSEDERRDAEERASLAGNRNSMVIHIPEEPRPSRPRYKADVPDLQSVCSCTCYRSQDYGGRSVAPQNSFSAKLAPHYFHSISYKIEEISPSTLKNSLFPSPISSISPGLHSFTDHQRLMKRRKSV
KCNQ1 act = potentiators or activators of human KCNQ1 potassium channel | P51787 | CHO-K1 KCNQ1, thallium flux FluxOR fluorescence; stronger effect = higher value | AID 2648 | B-score at 10 µM | 0.35% of 310,000 active;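 active means fluorescence ratio B-score, a plate-corrected score, at least three library SD, with initial intensity B-score within 5 SD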
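Assay system: CHO-K1 cells stably expressing KCNQ1. Medium: assay buffer for compound exposure, DMSO matched across wells. Timing: 37 °C overnight plating, 90-min dark dye load, 20-min compound pretreatment. Signal: kinetic FluxOR fluorescence, 10 s baseline plus 110 s post-stimulus.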
KCNK3 block = human KCNK3 channel inhibition, primary screen. CHO-KCNK3 thallium flux, FluxOR fluorescence; stronger effect = lower value. B-score at 10 µM. 0.84% of 340,000 active;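 active means B-score under library mean minus 4 SD, starting fluorescence ratio at most library mean plus 5 SD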;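 further: more negative B-score means stronger inhibition of thallium flux through KCNK3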
KCNQ1 block = inhibitors of human KCNQ1 potassium channel; P51787; CHO-K1 KCNQ1, FluxOR thallium flux fluorescence; stronger effect = higher value; B-score at 10 µM; 1.3% of 310,000 active; AID 2642;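 active means compounds whose thallium flux B-score, printed positive for inhibition, exceeds three library SD while starting fluorescence stays within three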;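 further: channel opened by potassium depolarization with thallium stimulus after 20 min compound exposure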
KCNK3 confirm = confirmation of human KCNK3 two-pore domain potassium channel inhibitors; shares compounds with KCNK3 block; CHO-KCNK3 thallium flux, FluxOR fluorescence; 0% buffer, 100% carvedilol maximal block; ratio percent of control, % at 10 µM; 99% of 2,400 active;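 active means ratio percent of control, averaged over triplicates, above buffer control mean plus 5 SD, cut at about 64% in these data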;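 further: ratio is the fluorescence rise from min to max over baseline after thallium stimulus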
KCNK3 uninduced = counter-screen for KCNK3 inhibitors: effect in non-induced cells | shares compounds with KCNK3 block | non-induced KCNK3 parental cells, FluxOR thallium flux; stronger effect = lower value | thallium flux ratio (lower = more inhibition) at 10 µM | 40% of 2,400 active | AID 651747;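 active means thallium flux ratio, averaged over three wells, more than 5 SD below the buffer control mean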;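 further: host cells are CHO cells without KCNK3 induction; ratio is peak minus trough fluorescence over baseline then normalized to buffer controls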
An asterisk follows results filed as active; i = inactive; . = no result shown.

SMILES | hERG rescue | Kir21 inh | KCNK9 block | KCNQ1 act | KCNK3 block | KCNQ1 block | KCNK3 confirm | KCNK3 uninduced
COC(=O)[C@H](Cc1ccccc1)NC(=O)Cn1cnc2c(NCc3ccccc3)ncnc21 | . | . | . | . | i | . | . | .
C/C(N)=C(/C#N)C(=O)COC(=O)c1ccc(NC(N)=O)cc1 | -14 | 1.2 | i | i | i | i | . | .
COC(=O)c1sccc1NC(=S)N1CCCC(C)C1 (stereo not drawn) | -4 | 0.74 | i | i | i | i | . | .
O=S(=O)(c1cccc2cccnc12)N1CCN(c2ccccc2)CC1 | -17 | -0.01 | i | i | i | i | . | .
O=C1NC(=O)/C(=C\c2ccccc2OCc2ccccc2)S1 | -8 | 0.01 | i | i | i | i | . | .
CCc1cccc(NC(=O)c2cccc3c2C(=O)N(C2CCCCC2)C3)c1 | -8 | -1.3 | i | i | -8.7* | i | 78* | i
O=C(NCCn1cc(SCc2ccc(F)cc2)c2ccccc21)c1ccccc1F | -23 | -1.6 | -7.5* | i | -16* | 11* | 140* | 0.12*
O=C1c2ccccc2C(=O)N1C1C(=O)N2CCSC12C(=O)OCc1ccccc1 (stereo not drawn) | . | . | . | . | i | . | . | .
O=c1c(-c2ccccc2)c(-c2ccccc2)oc2cc(O)cc(O)c12 | -14 | -0.81 | i | i | -9* | 13* | 112* | i
CC(C)(C)c1ccc(OCC(=O)N/N=C/C2CC=CCC2)cc1 (stereo not drawn) | -5 | 1.2 | -7.2* | i | -10* | i | 96* | i
O=C(Nc1ccccc1)c1ccc2nc(-c3ccco3)c(-c3ccco3)nc2c1 | -10 | 0.94 | i | i | i | i | . | .
CN(CC(=O)NC(=O)NCc1ccccc1)CC(=O)Nc1ccc(Cl)c(Cl)c1 | . | . | . | . | i | . | . | .
COc1ccc(Cl)cc1NC(=O)CN(C)C(=O)c1ccc(N2CCCCCC2)c([N+](=O)[O-])c1 | -17 | -1.8 | i | i | -12* | i | 107* | i
O=[N+]([O-])c1ccccc1CNCCCCCO | . | . | . | . | i | . | . | .
O=C(OCc1ccc(Cl)cc1)c1cccnc1Cl | -3 | 0.73 | i | i | i | i | . | .
O=C(c1ccc(NS(=O)(=O)c2ccc3[nH]c(=O)[nH]c3c2)cc1)N1CCCC(C(F)(F)F)C1 (stereo not drawn) | -10 | 1.7 | i | i | i | i | . | .
O=C(c1ccncc1)N1CCCC(N2CCN(c3cccc(C(F)(F)F)c3)CC2)C1 (stereo not drawn) | -13 | 0.13 | i | i | i | i | . | .
COc1ccccc1NC(=O)C(C)OC(=O)CCCc1c[nH]c2ccccc12 (stereo not drawn) | -14 | -0.39 | -7.2* | i | -10* | i | 104* | i
CC(C)OC(=O)c1ccc(NC(=O)c2ccco2)cc1 | -10 | -1.4 | i | i | -9.8* | i | 91* | i
O=C1/C(=C\c2ccc(O)cc2)SC(=S)N1/N=C/c1ccc(O)cc1 | -17 | -0.45 | i | i | -8.8* | 7* | 109* | 0.15*
Cc1ccc(OCC(=O)N2c3ccccc3CC2C)c([N+](=O)[O-])n1 (stereo not drawn) | -10 | -0.08 | i | i | i | i | . | .
CCCc1cc(C(=O)Nc2ccc(C(=O)c3ccccc3)cc2)n(C)n1 | -15 | 0.23 | i | i | -13* | i | 132* | 0.15*
O=C(OCC#CCSc1nc2ccccc2o1)c1cc2ccccc2o1 | -9 | 2.6 | i | i | -11* | i | 105* | 0.15*
COc1ccc(OC)c(Nc2nc(NCc3ccco3)c3ccccc3n2)c1 | -9 | -0.12 | i | i | -17* | i | 134* | 0.15*
Cc1ccc(S(=O)(=O)Nc2ccccc2C(N)=O)cc1 | -11 | 0.4 | i | i | i | i | . | .
SMILES | hERG rescue | Kir21 inh | KCNK9 block | KCNQ1 act | KCNK3 block | KCNQ1 block | KCNK3 confirm | KCNK3 uninduced
COc1ccc(C(=O)C2CCCN(S(=O)(=O)c3ccc(C(C)=O)cc3)C2)c(C)c1 (stereo not drawn) | -8 | 0.19 | i | i | -10* | i | 120* | 0.15*
COc1ccc(OC)c(-c2csc(N(CC3CCCO3)C(=O)C3CCCCC3)n2)c1 (stereo not drawn) | -9 | 0.31 | i | i | -9.5* | i | 93* | i
CC(C1CC1)N(Cc1ccccc1)C(=S)Nc1ccccc1 (stereo not drawn) | -8 | -0.75 | i | i | -12* | i | 113* | i
CCC(C)NS(=O)(=O)c1ccc(S(=O)(=O)N2CCCC3(CCCCC3)C2)cc1 (stereo not drawn) | -10 | -2.4 | i | i | -9* | i | 118* | 0.14*
COc1ccc(-c2csc3ncnc(N4CCN(c5ccc(OC)cc5)CC4)c23)cc1 | -15 | -0.53 | i | i | -11* | i | 92* | i
O=c1c(O)c(-c2ccccc2)oc2cc(O)cc(O)c12 | . | . | . | . | i | . | . | .
O=C(C1CCN(S(=O)(=O)c2cccc3nsnc23)CC1)N1CC=C(c2ccccc2)CC1 | -6 | -0.75 | i | i | i | i | . | .
O=C(Cn1cc(COc2ccc(C(=O)c3ccccc3)cc2)nn1)c1ccc(O)cc1 | . | . | . | . | i | . | . | .
CN(CC(=O)Nc1ccc(Cl)c(C(F)(F)F)c1)C(=O)C1CC(=O)N(C2CCCC2)C1 (stereo not drawn) | . | . | . | . | i | . | . | .
Cc1c(C(=O)N2CCCCC2)c(S(=O)(=O)N(C)Cc2ccccc2)c(C)n1C | -3 | 1 | i | i | i | i | . | .
COc1cc2c(cc1OC)CN(C(=O)c1cccc(S(=O)(=O)N3CCc4ccccc43)c1)CC2 | . | . | . | . | i | . | . | .
N#CCC(CNc1ncc(C(F)(F)F)cc1Cl)OC(=O)c1ccc(Cl)cc1Cl (stereo not drawn) | -12 | -0.41 | i | i | -9.5* | i | 102* | 0.16*
CC(C)Cc1nnc(NC(=O)CCC(=O)NCc2ccccc2Cl)s1 | -4 | 1.8 | i | i | i | i | . | .
COc1ccc(S(=O)(=O)N2CCOCC2)cc1NC(=O)COC(=O)C1COc2ccccc2O1 (stereo not drawn) | -7 | 0 | i | i | i | i | . | .
COC(=O)C1=C(C)N(Cc2ccccc2)C(=O)N[C@H]1c1cccc(F)c1 | -9 | -1.1 | i | i | i | i | . | .
CCc1ccc(-c2cc(C)no2)cc1S(=O)(=O)N1CCN(c2ccccc2F)CC1 | -13 | 0.02 | i | i | -8.8* | i | 81* | i
O=C(NCCN1CCN(C(=O)c2ccc(F)cc2)CC1)C(=O)NCc1ccccc1 | -9 | 0.57 | i | i | i | i | . | .
COc1cccc(C2(O)C(=O)Nc3ccccc32)c1 (stereo not drawn) | 0 | -1.5 | i | i | i | i | . | .
CCOC(=O)/C(C#N)=C/c1cc(C)n(-c2ccc(C)cc2)c1C | -4 | -0.21 | i | i | -9.6* | i | 110* | i
O=C(CSc1nc2ccccc2c(=O)n1Cc1ccco1)c1ccccc1 | 1 | -0.72 | i | i | -11* | i | 91* | i
